From PMC3288537 (ACS Chemical Biology, 2011)

Experiments:
Format in all cases: biochemical
MKP-3 = biological target: T1, MKP-3 (Homo sapiens, UniProt Q16828); assay: Dose-response OMFP phosphatase assay, MKP-3; settings: read-out: IC50 MKP-3; OMFP substrate
T1 sequence (Q16828 1-381): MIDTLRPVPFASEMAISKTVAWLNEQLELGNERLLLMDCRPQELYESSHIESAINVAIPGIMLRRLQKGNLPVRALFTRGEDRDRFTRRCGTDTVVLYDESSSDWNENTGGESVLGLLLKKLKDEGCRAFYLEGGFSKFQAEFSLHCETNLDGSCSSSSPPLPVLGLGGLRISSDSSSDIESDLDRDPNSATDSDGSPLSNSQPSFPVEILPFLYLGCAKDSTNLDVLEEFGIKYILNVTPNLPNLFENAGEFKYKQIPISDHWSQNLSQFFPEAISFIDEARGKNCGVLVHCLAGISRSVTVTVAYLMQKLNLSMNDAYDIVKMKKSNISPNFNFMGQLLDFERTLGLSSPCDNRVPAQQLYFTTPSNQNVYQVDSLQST

CD45 = biological target: T2, CD45 (Homo sapiens, UniProt P08575); assay: Dose-response OMFP phosphatase assay, CD45; settings: read-out: IC50 CD45; OMFP substrate
T2 sequence (P08575 26-1306): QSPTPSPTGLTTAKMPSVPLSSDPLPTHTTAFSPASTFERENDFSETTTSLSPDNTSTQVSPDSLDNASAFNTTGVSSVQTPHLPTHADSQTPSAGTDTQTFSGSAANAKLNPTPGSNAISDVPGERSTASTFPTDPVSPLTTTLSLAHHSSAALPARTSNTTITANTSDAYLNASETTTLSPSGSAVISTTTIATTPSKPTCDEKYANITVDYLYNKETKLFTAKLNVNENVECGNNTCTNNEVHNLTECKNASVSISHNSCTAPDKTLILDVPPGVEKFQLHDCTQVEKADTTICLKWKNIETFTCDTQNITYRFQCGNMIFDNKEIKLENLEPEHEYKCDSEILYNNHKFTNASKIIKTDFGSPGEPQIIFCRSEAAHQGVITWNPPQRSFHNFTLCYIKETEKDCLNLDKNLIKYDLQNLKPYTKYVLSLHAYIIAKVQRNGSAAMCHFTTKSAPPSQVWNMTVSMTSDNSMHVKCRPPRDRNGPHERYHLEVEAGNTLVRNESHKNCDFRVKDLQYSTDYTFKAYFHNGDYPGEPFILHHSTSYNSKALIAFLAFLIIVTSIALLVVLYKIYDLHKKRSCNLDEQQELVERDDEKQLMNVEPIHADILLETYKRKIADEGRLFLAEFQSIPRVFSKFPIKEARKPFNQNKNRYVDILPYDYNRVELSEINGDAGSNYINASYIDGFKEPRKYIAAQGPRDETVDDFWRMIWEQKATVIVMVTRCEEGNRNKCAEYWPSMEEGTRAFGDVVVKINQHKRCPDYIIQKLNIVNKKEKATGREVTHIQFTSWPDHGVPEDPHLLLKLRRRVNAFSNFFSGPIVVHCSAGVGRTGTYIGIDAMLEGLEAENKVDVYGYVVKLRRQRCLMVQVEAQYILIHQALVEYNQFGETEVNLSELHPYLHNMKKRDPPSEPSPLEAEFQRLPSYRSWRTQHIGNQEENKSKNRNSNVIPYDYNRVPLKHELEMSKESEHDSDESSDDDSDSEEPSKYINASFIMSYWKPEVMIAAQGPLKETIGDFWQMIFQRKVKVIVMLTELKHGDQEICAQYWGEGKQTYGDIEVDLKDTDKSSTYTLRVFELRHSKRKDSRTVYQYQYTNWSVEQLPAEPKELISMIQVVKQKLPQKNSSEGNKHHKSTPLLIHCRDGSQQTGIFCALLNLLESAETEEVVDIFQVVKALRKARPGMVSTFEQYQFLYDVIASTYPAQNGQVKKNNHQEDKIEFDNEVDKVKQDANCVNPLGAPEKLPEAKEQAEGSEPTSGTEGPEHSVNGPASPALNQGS
Outline: (§1)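 Ten-point 2-fold dilution series of test compound prepared in DMSO. Fluorescence (ex 485/em 528 nm) read in kinetic mode over 10 min; progress-curve slopes taken as activity. IC50 by nonlinear regression (sigmoidal, variable slope).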

[1] = biological target: T3, HePTP-DM (K105A/T106A double mutant) (Homo sapiens, UniProt P35236, K126A/T127A); assay: Dose-response OMFP phosphatase assay, HePTP K105A/T106A double mutant; settings: read-out: IC50 HePTP-DM
T3 sequence (P35236 22-360 K126A/T127A limits assumed): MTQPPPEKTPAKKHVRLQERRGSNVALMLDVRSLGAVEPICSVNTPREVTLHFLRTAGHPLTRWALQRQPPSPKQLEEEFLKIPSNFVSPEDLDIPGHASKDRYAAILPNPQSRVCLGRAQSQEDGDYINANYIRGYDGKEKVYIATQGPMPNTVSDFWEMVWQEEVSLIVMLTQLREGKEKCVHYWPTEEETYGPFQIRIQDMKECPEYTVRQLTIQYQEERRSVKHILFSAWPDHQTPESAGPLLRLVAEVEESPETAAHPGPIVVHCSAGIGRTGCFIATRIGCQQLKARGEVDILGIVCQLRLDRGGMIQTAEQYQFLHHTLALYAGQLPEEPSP

SHP2 = biological target: T4, SHP2 (Homo sapiens, UniProt Q06124); assay: Dose-response OMFP phosphatase assay, SHP2; settings: read-out: IC50 SHP2; OMFP substrate
T4 sequence (Q06124 1-593): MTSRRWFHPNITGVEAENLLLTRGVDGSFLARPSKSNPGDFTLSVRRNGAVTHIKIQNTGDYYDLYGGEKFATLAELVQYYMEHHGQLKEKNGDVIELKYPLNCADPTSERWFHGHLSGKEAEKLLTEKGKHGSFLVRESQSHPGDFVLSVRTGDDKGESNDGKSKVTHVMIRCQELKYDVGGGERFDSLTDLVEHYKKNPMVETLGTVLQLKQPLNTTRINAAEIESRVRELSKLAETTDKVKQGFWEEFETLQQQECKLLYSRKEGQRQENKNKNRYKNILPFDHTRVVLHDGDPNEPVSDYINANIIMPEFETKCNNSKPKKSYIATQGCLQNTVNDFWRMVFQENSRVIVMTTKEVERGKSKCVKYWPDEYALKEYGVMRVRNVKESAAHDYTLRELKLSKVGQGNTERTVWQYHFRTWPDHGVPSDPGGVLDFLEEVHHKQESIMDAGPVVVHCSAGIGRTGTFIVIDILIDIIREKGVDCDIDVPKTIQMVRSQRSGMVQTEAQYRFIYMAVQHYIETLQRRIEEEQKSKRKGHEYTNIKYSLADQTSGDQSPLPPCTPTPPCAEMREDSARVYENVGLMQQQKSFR
Outline: as §1

O=C(O)c1ccccc1-c1ccc(/C=c2\sc3nc4cc(Br)cnc4n3c2=O)o1 [Compound 1] was tested, and the IC50 (MKP-3) was 5.2 µM, the IC50 (CD45) was 3.1 µM and the IC50 [1] was 6.6 µM. The IC50 (SHP2) was 1.1 µM.
